Calls of active or inactive are those of the source. No cut-off for these calls is given here.
Legend:
MCF7 [1] = assay: Antiproliferative activity against human breast cancer cell line MCF7; type: functional
Outline: (§1)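 Cells kept in RPMI 1640 with 2 mM L-glutamine and 10% FCS at 37 °C, 5% CO2. Seeded 5 × 10³/well, left 24 h to adhere, then exposed 72 h to 0.1 nM–100 µM final (DMSO stocks diluted in medium, n = 8). MTT 400 µg/mL final added at dosing and at 72 h, 4 h at 37 °C. Formazan dissolved in DMSO:glycine pH 10.5, A550 read. GI50 from triplicate tests.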

HCC 2998 [2] = assay: Antiproliferative activity against human colon cancer cell line HCC2998; type: functional; outline: as §1
MDA-MB-468 [3] = assay: Antiproliferative activity against human breast cancer cell line MDA468; type: functional; outline: as §1
KM12 [4] = assay: Antiproliferative activity against human colon cancer cell line KM12; type: functional; outline: as §1
MCF7 [5] = assay: Ability to induce CYP1A1 protein expression in […] human breast cancer cell line MCF7; type: functional, cell-based
Outline: (§2)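 Whole-cell lysates from untreated cultures and from cells exposed 24 h to 10 nM–10 µM compound. Protein-normalized samples heated 95 °C 5 min, run on 10% SDS-PAGE and electroblotted to PVDF. Probed with polyclonal anti-human CYP1A1/1A2 antiserum and an alkaline phosphatase secondary, developed with BCIP/NBT. Recombinant CYP1A1 served as positive control for the 52 kDa band.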

MDA-MB-468 [6] = assay: Ability to induce CYP1A1 protein expression in […] human breast cancer cell line MDA468; type: functional, cell-based; outline: as §2
HCC 2998 [7] = assay: Ability to induce CYP1A1 protein expression in sensitive human colon cancer cell line HCC2998; type: functional, cell-based; outline: as §2
KM12 [8] = assay: Ability to induce CYP1A1 protein expression in sensitive human colon cancer cell line KM12; type: functional, cell-based; outline: as §2

Compound	GI50 (MCF7 [1]) [µM]	GI50 (HCC 2998 [2]) [µM]	GI50 (MDA-MB-468 [3]) [µM]	GI50 (KM12 [4]) [µM]	Activity (MCF7 [5])	Activity (MDA-MB-468 [6])	Activity (HCC 2998 [7])	Activity (KM12 [8])
COc1cc(-c2nc3cc(F)ccc3s2)cc(OC)c1OC	0.0019	21.1	0.0021	13	–	–	–	–
c1ccc2sc(-c3ccc4c(c3)OCO4)nc2c1	57.8	68.3	0.8	98.6	–	–	–	–
Fc1ccc2sc(-c3ccc4c(c3)OCO4)nc2c1	20.7	22.3	0.57	25.1	Active	Active	–	–
COc1ccc(-c2nc3c(F)cccc3s2)cc1OC	0.005	1.06	0.005	0.85	–	–	–	–
COc1ccc(-c2nc3ccccc3s2)cc1OC	52.7	42.5	0.53	74.2	Active	Active	–	–
COc1ccc(-c2nc3cc(Br)ccc3s2)cc1OC	13.6	20	0.77	65.2	–	–	–	–
Oc1ccc(-c2nc3ccccc3s2)cc1O	2.19	6.99	0.22	15.6	–	–	–	–
COc1ccc(-c2nc3cc(Cl)ccc3s2)cc1OC	27.9	4.88	1	12.4	–	–	–	–
COc1cc(OC)cc(-c2nc3cc(F)ccc3s2)c1	1.23	5.21	0.31	7.55	–	–	–	–
COc1ccc(-c2nc3cc(F)ccc3s2)c(OC)c1OC	0.023	0.037	0.12	14.2	–	–	–	–
Cc1cc(-c2nc3ccccc3s2)ccc1N	–	> 100	< 0.0001	> 100	–	–	–	–

Second part, led by results:

GI50 (MCF7 [1]) [µM]	GI50 (HCC 2998 [2]) [µM]	GI50 (MDA-MB-468 [3]) [µM]	Compound	GI50 (KM12 [4]) [µM]	Activity (MCF7 [5])	Activity (MDA-MB-468 [6])	Activity (HCC 2998 [7])	Activity (KM12 [8])
0.85	3.45	0.42	COc1ccc(-c2nc3cc(F)ccc3s2)cc1Br	6.7	–	–	–	–
0.75	1.04	0.17	COc1cc(-c2nc3cc(F)ccc3s2)ccc1O	47.3	–	–	–	–
0.87	13.7	0.64	COc1ccc(-c2nc3cc(F)ccc3s2)cc1F	20.6	–	–	–	–
0.82	0.94	0.36	COc1ccc(-c2nc3cc(F)ccc3s2)cc1I	6.9	–	–	–	–
0.062	6.21	0.005	COc1ccc(-c2nc3ccc(F)cc3s2)cc1OC	24.1	–	–	–	–
0.5	7.6	0.05	COc1ccc(-c2nc3cc(F)ccc3s2)cc1O	18.4	–	–	–	–
0.653	6.49	0.088	COc1cc(-c2nc3cc(F)ccc3s2)cc(O)c1OC	47.5	–	–	–	–
–	–	0.055	CCOc1ccc(-c2nc3cc(F)ccc3s2)cc1OCC	38.5	–	–	–	–
–	> 100	< 0.0001	Cc1cc(-c2nc3cc(F)ccc3s2)ccc1N	> 100	–	–	–	–
0.49	12.4	0.33	COc1ccc(-c2nc3cc(F)ccc3s2)cc1	24.6	–	–	–	–
0.065	53.5	0.048	COCOc1ccc(-c2nc3cc(F)ccc3s2)cc1OC	19.2	–	–	–	–
0.76	2.5	0.48	COc1ccc(-c2nc3cc(F)ccc3s2)cc1Cl	7.05	–	–	–	–
–	–	< 0.0001	COc1ccc(-c2nc3cc(F)ccc3s2)cc1OC	0.29	Active	Active	inactive	inactive
0.048	0.54	0.058	COc1ccc(-c2nc3cc(F)ccc3s2)cc1C	18.6	–	–	–	–
0.72	1.64	0.19	Oc1ccc(-c2nc3cc(F)ccc3s2)cc1O	13	–	–	–	–
0.08	3.32	0.092	CCOc1cc(-c2nc3cc(F)ccc3s2)ccc1OC	5.42	–	–	–	–

— ChEMBL document CHEMBL1148599, “Antitumor benzothiazoles. 26.(1) 2-(3,4-dimethoxyphenyl)-5-fluorobenzothiazole (GW 610, NSC 721648), a simple fluorinated 2-arylbenzothiazole, shows potent and selective inhibitory activity against lung, colon, and breast cancer cell lines” (2006)
